According to PMC10149104 (Journal of medicinal chemistry, 2023):
Where a SMILES comes first, the peptide text is derived from it.

Experiments:
recombinant human PEPD = biological target: T1, recombinant human PEPD (Homo sapiens, UniProt P12955); experiment: Inhibition of recombinant PEPD, alanine release assay; type: biochemical
T1 sequence (P12955 1-493): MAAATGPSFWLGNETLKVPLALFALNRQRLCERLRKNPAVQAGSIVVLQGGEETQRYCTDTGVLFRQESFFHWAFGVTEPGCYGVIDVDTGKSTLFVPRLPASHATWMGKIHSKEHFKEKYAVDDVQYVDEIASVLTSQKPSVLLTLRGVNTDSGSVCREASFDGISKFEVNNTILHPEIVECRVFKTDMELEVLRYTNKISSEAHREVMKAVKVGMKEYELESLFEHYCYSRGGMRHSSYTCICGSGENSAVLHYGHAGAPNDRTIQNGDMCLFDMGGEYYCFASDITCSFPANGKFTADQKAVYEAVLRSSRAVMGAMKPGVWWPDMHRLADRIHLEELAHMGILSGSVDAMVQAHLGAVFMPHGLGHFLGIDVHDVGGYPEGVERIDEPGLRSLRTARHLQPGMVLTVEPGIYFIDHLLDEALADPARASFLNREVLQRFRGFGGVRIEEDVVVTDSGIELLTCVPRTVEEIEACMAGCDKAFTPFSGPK

recombinant XPNPEP1 = recombinant XPNPEP1 (Homo sapiens, UniProt Q9NQW7); experiment: Inhibition of recombinant XPNPEP1, H-Lys; type: biochemical; conditions: for XPNPEP1 inhibition (in words): recombinant XPNPEP1
MV4;11 CASP1^−/− cells = experiment: CellTiter-Glo cell viability, CASP1 knockout MV4; type: cell-based, human; conditions: for Cell death independent of CASP1 in MV4;11 cells (in words): WT and CASP1^−/− MV4;11, CTG, 24 h
How it was run: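 CASP1-knockout MV4;11 cells (generated previously) are grown alongside wild type in RPMI 1640 with 10% FBS at 37 °C in 5% CO2. Cells are plated at 2000 per well in 384-well plates and dosed by pin tool in three-fold dilutions, topping at 100 μM (down to 15.2 nM) or 10 μM (down to 1.5 nM). After 24 h, CellTiter-Glo luminescence is read (2 min shake, 10 min at 25 °C). IC50 values are means ± SEM of three biological replicates.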

[1] = system: DOX-inducible CARD8 E274R mutant THP-1 cells; experiment: CARD8 E274R mutant NT degradation assay in CARD8^−/− THP-1 cells; type: cell-based, human; conditions: DOX 100 ng/mL 16 h; VbP 10 μM, CQ31/CQ80 20 μM, VP-OMe 1 mM, MeBs 10 μM; 6 h
How it was run: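 Parental CARD8-knockout THP-1 cells carry a stably integrated doxycycline-inducible CARD8 E274R construct. Cells are grown in RPMI 1640 with L-glutamine and 10% FBS at 37 °C in 5% CO2. They are induced with or without DOX (100 ng/mL, 16 h), then exposed to test compounds for 6 h.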

[2] = biological target: CARD8-DPP9 ternary complex in HEK 293T^CASP1+GSDMD cells (Homo sapiens, UniProt Q86TI2); experiment: dTAG-based CARD8-DPP9 ternary complex disruption assay; type: cell-based; conditions: dTAG-13 500 nM; VbP 10 μM, CQ31 20 μM, CQ80 20 μM, VP-OMe 1 mM; 6 h; LDH release
MV4;11 WT cells = experiment: CellTiter-Glo cell viability, WT MV4; type: cell-based, human; conditions: CTG, 24 h
[3] = Stability in cell culture supernatants; type: in vitro ADME
How it was run: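 Test compounds are incubated in conditioned medium collected from MV4;11 cultures for 24 h at 37 °C. Intact compound and the free acid product are then quantified by LC/MS, with species identified by retention time. Values are means ± SEM of three biological replicates.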

OCI-AML2 cells = experiment: PI uptake in OCI-AML2 cells; type: cell-based, human; conditions: 6.25 μM, compared to CQ31
How it was run: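 OCI-AML2 cells (2 × 10^4 per well, 384-well, RPMI) are treated with 6.25 μM compound, with PI added at 10 μM final. PI fluorescence (Ex/Em 535/617 nm) is recorded at 37 °C every 5 min over 6 h. Signals are baseline-corrected to DMSO vehicle and normalized to the maximum response. Values are means ± SEM of three biological replicates.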

Sequence of recombinant XPNPEP1 (Q9NQW7 whole entry): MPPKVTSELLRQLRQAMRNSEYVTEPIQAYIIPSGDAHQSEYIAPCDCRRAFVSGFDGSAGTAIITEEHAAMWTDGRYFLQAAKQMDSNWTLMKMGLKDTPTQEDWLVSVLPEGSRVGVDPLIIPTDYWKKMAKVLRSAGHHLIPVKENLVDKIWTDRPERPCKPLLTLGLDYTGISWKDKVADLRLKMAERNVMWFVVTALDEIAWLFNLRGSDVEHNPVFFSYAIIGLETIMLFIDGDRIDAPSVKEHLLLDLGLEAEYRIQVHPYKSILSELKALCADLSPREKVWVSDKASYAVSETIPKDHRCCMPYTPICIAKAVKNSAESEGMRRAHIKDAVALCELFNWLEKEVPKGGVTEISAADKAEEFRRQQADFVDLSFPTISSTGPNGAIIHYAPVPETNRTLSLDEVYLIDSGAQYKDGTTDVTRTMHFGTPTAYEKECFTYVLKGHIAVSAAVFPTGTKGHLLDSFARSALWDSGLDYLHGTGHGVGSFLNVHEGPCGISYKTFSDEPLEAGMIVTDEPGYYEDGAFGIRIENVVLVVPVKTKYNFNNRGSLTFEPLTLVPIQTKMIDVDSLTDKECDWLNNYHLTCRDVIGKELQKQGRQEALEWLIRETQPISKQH
Sequence of CARD8-DPP9 ternary complex in HEK 293T^CASP1+GSDMD cells (Q86TI2 whole entry, one chain of several): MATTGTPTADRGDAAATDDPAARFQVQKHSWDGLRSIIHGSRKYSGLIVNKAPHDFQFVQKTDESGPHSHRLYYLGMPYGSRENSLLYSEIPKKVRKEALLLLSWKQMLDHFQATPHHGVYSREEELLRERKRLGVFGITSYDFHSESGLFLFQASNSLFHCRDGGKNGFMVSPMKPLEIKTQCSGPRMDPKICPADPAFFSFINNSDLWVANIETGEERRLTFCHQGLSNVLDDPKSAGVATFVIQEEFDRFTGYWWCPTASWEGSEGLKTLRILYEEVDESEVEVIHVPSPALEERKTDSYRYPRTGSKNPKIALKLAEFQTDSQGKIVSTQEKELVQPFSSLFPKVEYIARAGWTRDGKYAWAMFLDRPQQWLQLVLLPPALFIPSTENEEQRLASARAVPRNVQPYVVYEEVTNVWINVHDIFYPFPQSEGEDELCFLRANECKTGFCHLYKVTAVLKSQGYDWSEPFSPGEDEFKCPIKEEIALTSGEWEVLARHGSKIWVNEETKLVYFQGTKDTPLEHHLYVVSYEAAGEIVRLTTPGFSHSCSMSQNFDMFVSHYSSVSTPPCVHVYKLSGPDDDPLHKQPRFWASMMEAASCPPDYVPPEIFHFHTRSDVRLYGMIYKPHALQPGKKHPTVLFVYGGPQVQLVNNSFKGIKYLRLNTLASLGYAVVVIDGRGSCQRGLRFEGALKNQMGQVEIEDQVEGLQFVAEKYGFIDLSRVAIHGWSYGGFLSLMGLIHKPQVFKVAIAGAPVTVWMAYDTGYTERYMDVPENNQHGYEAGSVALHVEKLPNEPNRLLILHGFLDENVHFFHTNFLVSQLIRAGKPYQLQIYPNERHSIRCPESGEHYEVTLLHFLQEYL

Row | PEPD inhibition (in words) (recombinant human PEPD) | Structure (SMILES) | Cytotoxicity / activity against MV4;11 cells (in words) (MV4;11 WT cells) | further results
1 | very weak PEPD and XPNPEP1 inhibitors | COC(=O)[C@H](Cc1ccccc1)NC(=O)[C@@H](O)[C@H](N)CC(C)C [CQ72, Methyl ((2S,3R)-3-Amino-2-hydroxy-5-methylhexanoyl)-l-phenylalaninate] |  | XPNPEP1 inhibition (in words) (recombinant XPNPEP1): very weak PEPD and XPNPEP1 inhibitors; Cell death independent of CASP1 in MV4;11 cells (in words) (MV4;11 CASP1^−/− cells): triggered CASP1-independent cell death
2 |  | COC(=O)[C@@H]1CCCN1C(=O)[C@@H](N)C(C)C [VP-OMe, reference compound] (H-Val-Pro-OMe) |  | Additional cell death in CARD8 E274R assay (NT degradation) [1]: did not cause substantially more death; Pyroptosis after dTAG-13 treatment (ternary complex destabilization) [2]: induce more pyroptosis after dTAG-13 treatment
3 | very weak PEPD and XPNPEP1 inhibitors | COC(=O)[C@H](CC(C)C)NC(=O)[C@@H](O)[C@H](N)CC(C)C [CQ52, Methyl ((2S,3R)-3-Amino-2-hydroxy-5-methylhexanoyl)-l-leucinate] |  | XPNPEP1 inhibition (in words) (recombinant XPNPEP1): very weak PEPD and XPNPEP1 inhibitors; Cell death independent of CASP1 in MV4;11 cells (in words) (MV4;11 CASP1^−/− cells): triggered CASP1-independent cell death
4 | retained PEPD inhibition | COC(=O)[C@@H]1CCCN1C(=O)[C@@H](O)[C@H](N)CCCCO [CQ75] | lost cytotoxicity | 
5 |  | CC(C)C[C@@H](N)[C@H](O)C(=O)N1CCC[C@H]1CNS(C)(=O)=O [CQ53, N-(((S)-1-((2S,3R)-3-Amino-2-hydroxy-5-methylhexanoyl)-pyrrolidin-2-yl)methyl)methanesulfon-amide] | completely inactive in cells | 
6 | more potent than CQ31 | CC(C)C[C@@H](N)C(O)C(=O)N1CCC[C@H]1C(=O)O (stereo partly drawn) [CQ04, (2S,3R)-3-amino-2-hydroxy-5-methyl-hexanoyl-proline] |  | XPNPEP1 inhibition (in words) (recombinant XPNPEP1): more potent than CQ31
7 | inhibited PEPD and XPNPEP1 similarly | CC(C)C[C@@H](N)[C@H](O)C(=O)N1CCC[C@H]1C(=O)OC1CCCC1 [CQ94, Cyclopentyl ((2S,3R)-3-Amino-2-hydroxy-5-methylhexanoyl)-L-prolinate] | slightly more toxic | XPNPEP1 inhibition (in words) (recombinant XPNPEP1): inhibited PEPD and XPNPEP1 similarly
8 |  | C[C@H](NC(=O)[C@@H]1CCCN1C(=O)[C@@H]1CCCN1C(=O)[C@@H](O)[C@H](N)Cc1ccccc1)C(N)=O [apstatin, reference compound] | not cytotoxic at all | IC50 (recombinant XPNPEP1; read-out: XPNPEP1 IC50 (μM ± SEM), recombinant XPNPEP1, H-Lys(abz)-Pro-Pro-pNA cleavage, means ± SEM of three biological replicates): 18 ± 1.7 µM; IC50 (MV4;11 CASP1^−/− cells; read-out: MV4;11 CASP1^−/− IC50, CTG cell viability after 24 h treatment): > 20 µM
9 |  | COC(=O)[C@H](CC(C)C)NC(=O)[C@@H](O)[C@H](N)Cc1ccccc1 [MeBs, bestatin methyl ester, reference compound] |  | Additional cell death in CARD8 E274R assay (NT degradation) [1]: still induce considerably more cell death; Cell death independent of CASP1 in MV4;11 cells (in words) (MV4;11 CASP1^−/− cells): CASP1-independent cell death
10 | inhibited PEPD and XPNPEP1 similarly | CC(C)C[C@@H](N)[C@H](O)C(=O)N1CCC[C@H]1C(=O)OC(C)(C)C [CQ34, tert-Butyl ((2S,3R)-3-Amino-2-hydroxy-5-methylhexanoyl)-L-pro-linate] | slightly more toxic | XPNPEP1 inhibition (in words) (recombinant XPNPEP1): inhibited PEPD and XPNPEP1 similarly; Stability in cell culture supernatants (in words) [3]: considerably more stable than CQ31 or CQ94; Time after which completely hydrolyzed [3]: ≤ 8 h
11 |  | COC(=O)[C@@H]1CCCN1C(=O)[C@@H](O)[C@H](N)Cc1ccccc1 [CQ42, Methyl ((2S,3R)-3-Amino-2-hydroxy-4-phenylbutanoyl)-l-prolinate] | almost completely inactive | 
12 |  | COC(=O)[C@@H]1CCCN1C(=O)[C@@H](O)[C@H](N)C1CC1 [CQ62, Methyl ((2S,3R)-3-Amino-3-cyclopropyl-2-hydroxypropanoyl)-l-prolinate] | almost completely inactive | 
13 |  | COC(=O)[C@@H]1CCCN1C(=O)[C@@H](O)[C@H](N)C12CC3CC(CC(C3)C1)C2 [CQ47, Methyl ((2S,3R)-3-(Adamantan-1-yl)-3-amino-2-hydroxypropanoyl)-l-prolinate] | almost completely inactive | 
14 |  | CC(C)C[C@@H](N)[C@H](O)C(=O)N1CCC[C@H]1c1nnn[nH]1 [CQ99, (2S,3R)-1-((S)-2-(1H-Tetrazol-5-yl)pyrrolidin-1-yl)-3-amino-2-hydroxy-5-methylhexan-1-one] | completely inactive in cells | 
15 |  | CC(C)C[C@@H](N)[C@H](O)C(=O)N1CCCC1 [CQ76, (2S,3R)-3-Amino-2-hydroxy-5-methyl-1-(pyrrolidin-1-yl)hexan-1-one] | abrogated all activity | 
16 |  | CC(C)C[C@H](NC(=O)[C@@H]1CCCN1C(=O)[C@@H](O)[C@H](N)CC(C)C)C(=O)NCCc1ccccc1 [CQ116, (S)-1-((2S,3R)-3-Amino-2-hydroxy-5-methylhexanoyl)-N-((S)-4-methyl-1-oxo-1-(phenethylamino)pentan-2-yl)pyrrolidine-2-carboxamide] |  | Stability in cell culture supernatants (in words) [3]: completely stable
17 |  | CONC(=O)[C@@H]1CCCN1C(=O)[C@@H](O)[C@H](N)CC(C)C [CQ55, (S)-1-((2S,3R)-3-Amino-2-hydroxy-5-methylhexanoyl)-N-methoxypyrrolidine-2-carboxamide] | completely inactive in cells | 
18 |  | CC(C)C[C@@H](N)[C@H](O)C(=O)N1CCC[C@H]1C(N)=O [CQ49, (S)-1-((2S,3R)-3-Amino-2-hydroxy-5-methylhexanoyl)-pyrrolidine-2-carboxamide] | retained similar PEPD/XPNPEP1 inhibition and cytotoxicity as CQ31 | 
19 |  | CC(C)CCNC(=O)[C@@H]1CCCN1C(=O)[C@@H](O)[C@H](N)CC(C)C [CQ95, (S)-1-((2S,3R)-3-Amino-2-hydroxy-5-methylhexanoyl)-N-isopentylpyrrolidine-2-carboxamide] | retained similar PEPD/XPNPEP1 inhibition and cytotoxicity as CQ31 | 
20 |  | COC(=O)[C@@H]1C[C@H](O)CN1C(=O)[C@@H](O)[C@H](N)CC(C)C [CQ39, Methyl (2S,4S)-1-((2S,3R)-3-Amino-2-hydroxy-5-methylhexano-yl)-4-hydroxypyrrolidine-2-carboxylate] | completely inactive | 
21 |  | COC(=O)[C@@H](NC(=O)[C@@H]1CCCN1C(=O)[C@@H](O)[C@H](N)CC(C)C)C(C)C [CQ78, Methyl ((2S,3R)-3-Amino-2-hydroxy-5-methylhexanoyl)-l-prolyl-l-valinate] |  | Rate of lytic cell death by PI uptake in OCI-AML2 cells (OCI-AML2 cells): caused more rapid lytic cell death

Row | Structure (SMILES) | PEPD inhibition (in words) (recombinant human PEPD) | Cytotoxicity / activity against MV4;11 cells (in words) (MV4;11 WT cells) | further results
22 | CC(C)C[C@H](NC(=O)[C@@H]1CCCN1C(=O)[C@@H](O)[C@H](N)CC(C)C)C(=O)O [CQ92] | more potent inhibitor of both PEPD and XPNPEP1 than CQ80 |  | XPNPEP1 inhibition (in words) (recombinant XPNPEP1): more potent inhibitor of both PEPD and XPNPEP1 than CQ80
